Results: ChEMBL document CHEMBL4680175, “Sulfonamide-based ring-fused analogues for CAN508 as novel carbonic anhydrase inhibitors endowed with antitumor activity: Design, synthesis, and in vitro biological evaluation” (Eur J Med Chem, 2020)
Active and inactive are the calls of the source. The calls are words filed in the database; no cut-off is given here.

Key:
[1] = system: MCF7; assay: Antiproliferative activity against human MCF7 cells measured after 48 hrs under normoxic condition by MTT assay; format: functional, cell-based; conditions: MCF7, 48 h
[2] = target: Carbonic anhydrase 1 (Homo sapiens, UniProt P00915); assay: Inhibition of recombinant human carbonic anhydrase 1 preincubated with enzyme for 15 mins by phenol red dye based stopped flow CO2 hydrase assay
[3] = target: Carbonic anhydrase 2 (Homo sapiens, UniProt P00918); assay: Inhibition of recombinant human carbonic anhydrase 2 preincubated with enzyme for 15 mins by phenol red dye based stopped flow CO2 hydrase assay
[4] = target: Carbonic anhydrase 9 (Homo sapiens, UniProt Q16790); assay: Inhibition of recombinant human carbonic anhydrase 9 preincubated with enzyme for 15 mins by phenol red dye based stopped flow CO2 hydrase assay
[5] = target: Carbonic anhydrase 12 (Homo sapiens, UniProt O43570); assay: Inhibition of recombinant human carbonic anhydrase 12 preincubated with enzyme for 15 mins by phenol red dye based stopped flow CO2 hydrase assay
[6] = target: Cyclin-dependent kinase 2/cyclin E1 (Homo sapiens, UniProt P24941); assay: Inhibition of CDK2/cyclin E (unknown origin) expressed in baculovirus infected Sf21 insect cells using histone H1 as substrate in presence of [gamma33P]ATP
[7] = target: CDK9/cyclin T1 (Homo sapiens, UniProt P50750); assay: Inhibition of human full-length N-terminal GST/His6-tagged CDK9 (1 to 372 residues)/His6-tagged Cyclin-T1 (1 to 726 residues) expressed in sf9 cells using (YSPTSPS)2KK peptide as substrate in presence of [gamma33P]ATP
[8] = system: CCRF-CEM; assay: Antitumor activity against human CCRF-CEM cells assessed as cell growth inhibition at 10 uM incubated for 48 hrs by sulforhodamine B assay; format: functional; conditions: read-out: GI
Summary of the method: (§1)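 NCI Drug Evaluation Branch protocol: primary single-dose screen at 10 μM across a 57-line human cancer panel. Drug exposure is 48 h. Cell growth and viability are read by sulforhodamine B assay. Data are given as a mean graph of percent growth of treated cells and reported as percentage growth inhibition (GI%).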

[9] = system: HOP-92; assay: Antitumor activity against human HOP92 cells assessed as cell growth inhibition at 10 uM incubated for 48 hrs by sulforhodamine B assay; format: functional; conditions: read-out: GI; summary of the method: as §1
[10] = system: NCI-H226; assay: Antitumor activity against human NCI-H226 assessed as cell growth inhibition at 10 uM incubated for 48 hrs by sulforhodamine B assay; format: functional; conditions: read-out: GI; summary of the method: as §1
[11] = system: NCI-H322M; assay: Antitumor activity against human NCI-H322M cells assessed as cell growth inhibition at 10 uM incubated for 48 hrs by sulforhodamine B assay; format: functional; conditions: read-out: GI; summary of the method: as §1
[12] = system: NCI-H522; assay: Antitumor activity against human NCI-H522 cells assessed as cell growth inhibition at 10 uM incubated for 48 hrs by sulforhodamine B assay; format: functional; conditions: read-out: GI; summary of the method: as §1
[13] = system: KM12; assay: Antitumor activity against human KM12 cells assessed as cell growth inhibition at 10 uM incubated for 48 hrs by sulforhodamine B assay; format: functional; conditions: read-out: GI; summary of the method: as §1
[14] = system: IGROV-1; assay: Antitumor activity against human IGROV1 cells assessed as cell growth inhibition at 10 uM incubated for 48 hrs by sulforhodamine B assay; format: functional; conditions: read-out: GI; summary of the method: as §1
[15] = system: A498; assay: Antitumor activity against human A498 cells assessed as cell growth inhibition at 10 uM incubated for 48 hrs by sulforhodamine B assay; format: functional; conditions: read-out: GI; summary of the method: as §1
[16] = system: UO-31; assay: Antitumor activity against human UO-31 cells assessed as cell growth inhibition at 10 uM incubated for 48 hrs by sulforhodamine B assay; format: functional; conditions: read-out: GI
Summary of the method: (§2)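 NCI one-dose screen: 57-cell-line panel exposed at 10 μM for 48 h, Drug Evaluation Branch protocol. Growth and viability read by sulforhodamine B; data given as percent growth inhibition from the mean-graph of percent growth of treated cells.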

[17] = system: RXF 393; assay: Antitumor activity against human RXF 393 cells assessed as cell growth inhibition at 10 uM incubated for 48 hrs by sulforhodamine B assay; format: functional; conditions: read-out: GI; summary of the method: as §1
[18] = system: SN12C; assay: Antitumor activity against human SN12C cells assessed as cell growth inhibition at 10 uM incubated for 48 hrs by sulforhodamine B assay; format: functional; conditions: read-out: GI; summary of the method: as §1
[19] = system: MCF7; assay: Antitumor activity against human MCF7 cells assessed as cell growth inhibition at 10 uM incubated for 48 hrs by sulforhodamine B assay; format: functional; conditions: read-out: GI; summary of the method: as §1
[20] = system: T47D; assay: Antitumor activity against human T-47D cells assessed as cell growth inhibition at 10 uM incubated for 48 hrs by sulforhodamine B assay; format: functional; conditions: read-out: GI; summary of the method: as §2
[21] = system: MDA-MB-468; assay: Antitumor activity against human MDA-MB-468 cells assessed as cell growth inhibition at 10 uM incubated for 48 hrs by sulforhodamine B assay; format: functional; conditions: read-out: GI; summary of the method: as §1
[22] = system: MCF7; assay: Antiproliferative activity against human MCF7 cells measured after 48 hrs under CoCl2-induced hypoxic condition by MTT assay; format: functional, cell-based; conditions: MCF7, 48 h
[23] = system: MDA-MB-468; assay: Antiproliferative activity against human MDA-MB-468 cells measured after 48 hrs under normoxic condition by MTT assay; format: functional, cell-based; conditions: MDA-MB-468, 48 h
[24] = system: MCF7; assay: Potency index, ratio of staurosporine IC50 to compound IC50 for antiproliferative activity against human MCF7 cells measured after 48 hrs under normoxic condition by MTT assay; format: functional
[25] = system: MCF7; assay: Potency index, ratio of staurosporine IC50 to compound IC50 for antiproliferative activity against human MCF7 cells measured after 48 hrs under CoCl2-induced hypoxic condition by MTT assay; format: functional
[26] = system: MDA-MB-468; assay: Potency index, ratio of staurosporine IC50 to compound IC50 for antiproliferative activity against human MDA-MB-468 cells measured after 48 hrs under normoxic condition by MTT assay; format: functional
[27] = system: MDA-MB-468; assay: Potency index, ratio of staurosporine IC50 to compound IC50 for antiproliferative activity against human MDA-MB-468 cells measured after 48 hrs under CoCl2-induced hypoxic condition by MTT assay; format: functional
[28] = system: MCF7; assay: Induction of cell cycle arrest in human MCF7 cells assessed as accumulation at G2/M phase at IC50 concentration incubated for 24 hrs by PI/RNase staining based flow cytometric analysis; format: functional
Summary of the method: (§3)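 Cells were washed in ice-cold PBS, fixed in ice-cold 70% ethanol, treated with 100 µg/mL RNase and stained with 40 µg/mL PI. DNA content was read by flow cytometry, with sub-G1 compared against control.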

[29] = system: MCF7; assay: Induction of cell cycle arrest in human MCF7 cells assessed as decrease in S phase population at IC50 concentration incubated for 24 hrs by PI/RNase staining based flow cytometric analysis; format: functional; summary of the method: as §3
[30] = system: MCF7; assay: Induction of cell cycle arrest in human MCF7 cells assessed as fold increase in apoptotic cells at sub-G1 phase at IC50 concentration incubated for 24 hrs by PI/RNase staining based flow cytometric analysis relative to control; format: functional; summary of the method: as §3
[31] = system: MCF7; assay: Induction of apoptosis in human MCF7 cells assessed as early apoptotic cells by Annexin V-FITC/propidium iodide staining based flow cytometric analysis (reference value: 0.47 %); format: functional
[32] = system: MCF7; assay: Induction of apoptosis in human MCF7 cells assessed as late apoptotic cells by Annexin V-FITC/propidium iodide staining based flow cytometric analysis (reference value: 0.29 %); format: functional
[33] = system: MCF7; assay: Induction of apoptosis in human MCF7 cells assessed as necrotic cells by Annexin V-FITC/propidium iodide staining based flow cytometric analysis (reference value: 1.3 %); format: functional
[34] = system: MCF7; assay: Induction of apoptosis in human MCF7 cells assessed as fold increase in apoptotic cells by Annexin V-FITC/propidium iodide staining based flow cytometric analysis relative to control; format: functional
[35] = system: MDA-MB-468; assay: Antiproliferative activity against human MDA-MB-468 cells measured after 48 hrs under CoCl2-induced hypoxic condition by MTT assay; format: functional, cell-based; conditions: MDA-MB-468, 48 h
[36] = system: NCI/ADR-RES; assay: Antitumor activity against human NCI/ADR-RES cells assessed as cell growth inhibition at 10 uM incubated for 48 hrs by sulforhodamine B assay; format: functional, cell-based; summary of the method: as §1

Carbonic anhydrase 12, sequence (O43570 whole entry): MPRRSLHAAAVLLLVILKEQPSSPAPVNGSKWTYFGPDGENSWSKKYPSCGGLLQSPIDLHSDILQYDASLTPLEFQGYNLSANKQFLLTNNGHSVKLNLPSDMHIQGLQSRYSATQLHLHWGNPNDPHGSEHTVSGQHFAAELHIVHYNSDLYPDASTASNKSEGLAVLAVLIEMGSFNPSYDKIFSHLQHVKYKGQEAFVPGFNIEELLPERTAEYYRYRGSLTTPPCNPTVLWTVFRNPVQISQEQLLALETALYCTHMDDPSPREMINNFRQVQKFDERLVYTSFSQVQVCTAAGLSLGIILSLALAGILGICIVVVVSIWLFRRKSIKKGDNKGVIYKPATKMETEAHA
Carbonic anhydrase 1, sequence (P00915 whole entry): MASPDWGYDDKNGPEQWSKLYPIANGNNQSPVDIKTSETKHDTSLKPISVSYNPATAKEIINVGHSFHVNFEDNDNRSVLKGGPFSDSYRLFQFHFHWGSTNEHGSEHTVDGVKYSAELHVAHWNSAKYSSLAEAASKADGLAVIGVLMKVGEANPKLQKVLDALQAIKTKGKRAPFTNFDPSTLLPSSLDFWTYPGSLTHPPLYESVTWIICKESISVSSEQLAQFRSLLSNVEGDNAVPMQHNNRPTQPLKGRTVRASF
CDK9/cyclin T1, sequence (O60563 whole entry, the tested form may be a part): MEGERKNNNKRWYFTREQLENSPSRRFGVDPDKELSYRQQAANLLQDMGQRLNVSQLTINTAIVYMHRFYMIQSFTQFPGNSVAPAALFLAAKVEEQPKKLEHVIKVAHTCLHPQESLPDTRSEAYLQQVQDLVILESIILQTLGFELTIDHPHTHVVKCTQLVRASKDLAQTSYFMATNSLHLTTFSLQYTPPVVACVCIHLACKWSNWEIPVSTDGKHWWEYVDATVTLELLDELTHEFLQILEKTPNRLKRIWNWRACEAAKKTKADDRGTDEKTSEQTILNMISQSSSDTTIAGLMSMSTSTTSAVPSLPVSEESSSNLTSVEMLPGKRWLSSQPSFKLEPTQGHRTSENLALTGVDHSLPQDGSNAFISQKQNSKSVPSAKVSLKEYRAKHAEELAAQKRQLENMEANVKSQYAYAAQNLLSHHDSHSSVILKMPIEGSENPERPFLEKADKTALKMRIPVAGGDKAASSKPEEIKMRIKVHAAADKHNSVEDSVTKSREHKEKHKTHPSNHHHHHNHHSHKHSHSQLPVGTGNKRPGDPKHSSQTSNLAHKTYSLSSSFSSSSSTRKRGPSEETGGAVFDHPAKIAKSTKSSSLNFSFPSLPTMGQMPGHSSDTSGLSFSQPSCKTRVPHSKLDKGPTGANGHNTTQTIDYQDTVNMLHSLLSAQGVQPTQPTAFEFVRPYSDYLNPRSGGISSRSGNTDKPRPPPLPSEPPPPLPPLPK
CDK9/cyclin T1, sequence (P50750 whole entry, the tested form may be a part): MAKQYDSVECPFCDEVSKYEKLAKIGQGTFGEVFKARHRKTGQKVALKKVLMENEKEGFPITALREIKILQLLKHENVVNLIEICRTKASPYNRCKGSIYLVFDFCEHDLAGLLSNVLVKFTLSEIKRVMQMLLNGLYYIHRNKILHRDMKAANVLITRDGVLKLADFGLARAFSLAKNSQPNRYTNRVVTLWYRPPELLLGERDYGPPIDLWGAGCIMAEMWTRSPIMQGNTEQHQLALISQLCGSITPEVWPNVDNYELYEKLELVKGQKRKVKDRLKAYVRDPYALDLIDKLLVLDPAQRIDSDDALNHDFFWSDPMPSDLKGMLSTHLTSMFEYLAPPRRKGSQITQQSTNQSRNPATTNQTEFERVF

## N#Cc1c(-c2ccccc2)nc2c(/N=N/c3ccc(S(N)(=O)=O)cc3)c(N)nn2c1N
[1]
  IC50: 660 nM
[2]
  Ki: 2680 nM
[3]
  Ki: 922 nM
[4]
  Ki: 33.5 nM
[5]
  Ki: 39.4 nM
[6]
  IC50: > 12500 nM
[7]
  IC50: > 12500 nM
[8]
  inhibition of growth at 10 µM: 21%
[9]
  inhibition of growth at 10 µM: 27%
[10]
  inhibition of growth at 10 µM: 24%
[11]
  inhibition of growth at 10 µM: 21%
[12]
  inhibition of growth at 10 µM: 54%
[13]
  inhibition of growth at 10 µM: 50%
[14]
  inhibition of growth at 10 µM: 35%
[15]
  inhibition of growth at 10 µM: 30%
[16]
  inhibition of growth at 10 µM: 25%
[17]
  inhibition of growth at 10 µM: 42%
[18]
  inhibition of growth at 10 µM: 24%
[19]
  inhibition of growth at 10 µM: 60%
[20]
  inhibition of growth at 10 µM: 26%
[21]
  inhibition of growth at 10 µM: 58%
[22]
  IC50: 960 nM
[23]
  IC50: 1890 nM
[24]
  Ratio IC50: 5
[25]
  Ratio IC50: 9
[26]
  Ratio IC50: 2.3
[27]
  Ratio IC50: 6
[28]
  Activity: Active
[29]
  Activity: Active
[30]
  fold change (FC): 7
[31]
  Activity: 8.46%
[32]
  Activity: 16.94%
[33]
  Activity: 2.64%
[34]
  fold change (FC): 26
[35]
  IC50: 1070 nM
[36]
  Activity: inactive
